Values joined by “and” are separate entries in the source; they are usually repeats but may differ in a detail not shown here. Equal values may be shown once.

For the test, the system named is Candida glabrata growth in glycerol medium, OD600, 48 h. Kind of test: single-agent C. glabrata growth inhibition on glycerol, dose response, glycerol carbon source, dry powder, plate reader, set 3 (AID 623965). Summed up:
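Test system: Candida glabrata yeast cells; Buffer or medium: CSM synthetic medium with glycerol as carbon source; Incubation: 48 h at 30 °C, no shaking; Measured by: OD600 absorbance.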
Consider `CCOC(=O)N1C(=O)C2(CCCCC2)N(c2ccccc2)C1=S`, for which the AC50 was 0.0335 µM. To `CCOC(=O)N1C(=O)C2(CCCCC2)N(c2ccc(F)cc2)C1=S` belongs 0.0113 µM; to `CCOC(=O)N1C(=O)C2(CCCCC2)N(c2ccc(Cl)cc2)C1=S`, 0.0297 µM. On to `CCOC(=O)N1C(=O)C2(CCCCC2)N(c2cccc(C)c2)C1=S`, for which the AC50 was 0.0386 µM. As for `CCOC(=O)N1C(=O)C2(CCCCC2)N(c2ccc(C#N)cc2)C1=S`, the figure is 0.0398 µM; as for `CCOC(=O)N1C(=O)C2(CCCCC2)N(c2ccc(C)cc2)C1=S`, 0.0576 µM and 0.0553 µM. As for `C/C=C/[C@@H]1[C@H]2C[C@@H](C)CC[C@@H]2C(C)=C[C@H]1C(=O)c1c(O)c(-c2ccc(O)cc2)c[nH]c1=O`, the figure is 2.94 µM. As to `CC1/C=C/C=C\C=C\C=C\C=C\C=C\C=C\C(O[C@H]2OC(C)C(O)C(N)C2O)CC2OC(O)(CC(O)CC(O)C(O)CCC(O)CC(O)CC(=O)OC(C)C(C)C1O)CC(O)C2C(=O)O` (stereo partly drawn), the AC50 was 1.41 µM.

For orientation: AC50 means the midpoint of the concentration-response curve, whichever way the signal moves.
